Hits are enriched below; roughly 2.6% of the tested compounds scored in any of these assays.
procasp3 activ: activators of human procaspase-3. P42574. recombinant procaspase-3 D3A, Ac-DEVD-pNA absorbance 405 nm. activation, % at 8.5 µM. 330,000 tested, 0.11% active. AID 463141;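 active = activation above the mean of all tested compounds plus 3 SD, cut at about 21% in these data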;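 also: 0% = DMSO alone and 100% = DMSO wells spiked with extra 5 µM PC-3 D3A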
Target sequence (P42574 whole entry D9A/D28A/D175A): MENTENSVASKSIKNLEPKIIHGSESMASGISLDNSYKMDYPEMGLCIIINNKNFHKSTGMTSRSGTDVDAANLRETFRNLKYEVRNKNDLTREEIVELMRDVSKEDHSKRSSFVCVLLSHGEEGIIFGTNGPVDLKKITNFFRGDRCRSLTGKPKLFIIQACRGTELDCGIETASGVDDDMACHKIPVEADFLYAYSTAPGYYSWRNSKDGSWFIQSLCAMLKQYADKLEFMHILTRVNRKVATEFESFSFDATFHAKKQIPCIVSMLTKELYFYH
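Test system: Procaspase-3 D3A mutant; medium: Zinc-free HEPES/NaCl buffer with 0.01% Triton X-100 at pH 7.4; reagent: DEVD-pNA substrate; doses: one concentration, 8.5 µM nominal, 0.8% DMSO; times: 1 h preincubation plus 2 h reaction at 25 °C; signal: Epi-absorbance at 405 nm of released p-nitroaniline, 0 and 120 min; replicates: singlicate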
AHR activator: human AHR activation; P35869; AHR-responsive luciferase reporter cells, luminescence; activation, % at 5 µM; 320,000 tested, 2.5% active; AID 2796; in the data active = activation above about 47%;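 also: 0% = vehicle wells and 100% = reference agonist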
PolyA inh: blocks polyadenylation in yeast reporter cells; activity score, % at 12 µM; 300,000 tested, 0.02% active; AID 1875; S. cerevisiae SKY197-pL101 polyadenylation reporter, beta-gal luminescence; efflux-impaired pdr1/pdr3 knockout yeast; score 100 = 6 SD above DMSO;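 active = lowest replicate activity score at least 50, where 100 means six control SD above control mean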;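 also: yeast exposed to compound for 9 h at 30 °C; higher score means more reporter readthrough which indicates perturbed polyadenylation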
procasp7 counter: counter-screen: procaspase-7 (human) activation; P55210; activation, % at 8.5 µM; 330,000 tested, 0.093% active; recombinant procaspase-7, Ac-DEVD-pNA absorbance 405 nm; D23A/D198A/D206A triple mutant, cannot self-cleave; scale: DMSO 0, 5 µM enzyme 100; AID 463210;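 active = percent activation above the screen-wide mean plus 3 SD, cut at about 25% in these data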
Target sequence (P55210 whole entry D23A/D198A/D206A): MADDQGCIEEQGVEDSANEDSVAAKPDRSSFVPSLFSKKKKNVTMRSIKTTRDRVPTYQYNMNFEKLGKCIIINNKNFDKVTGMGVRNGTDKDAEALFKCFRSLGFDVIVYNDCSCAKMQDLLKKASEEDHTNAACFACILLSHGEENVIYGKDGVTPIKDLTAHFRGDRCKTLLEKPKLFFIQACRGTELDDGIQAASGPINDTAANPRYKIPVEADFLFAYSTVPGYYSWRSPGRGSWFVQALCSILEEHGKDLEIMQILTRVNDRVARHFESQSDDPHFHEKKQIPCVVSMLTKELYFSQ
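Assay system: Uncleavable procaspase-7 mutant enzyme / Input: 2 µM procaspase-7 mutant as dispensed / Dosing: single nominal 8.5 µM compound dose, 0.8% DMSO final / Timing: 1 h enzyme–compound preincubation and 2 h substrate reaction, both 25 °C / Detection: p-Nitroaniline absorbance at 405 nm, read at 0 and 120 min / Replication: singlicate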
Starred values were filed as active, the others as inactive; ? = inconclusive; . = no result given.

SMILES | procasp3 activ | AHR activator | PolyA inh | procasp7 counter
Cc1cccc(OCC(=O)Nc2cccc(C(=O)NCC(C)C)c2)c1 | 6 | 1 | 12 | -1
Cc1nc2ccsc2c(=O)n1-c1cccc(Cl)c1 | 1 | 1 | 16 | 4
O=C(N/N=C\c1cc2c(cc1Cl)OCO2)c1cccs1 | 3 | 78* | ? | -9
Cc1ccccc1N1CCN(C(=O)NCc2cccc(Cl)c2)CC1 | 9 | 1 | 14 | -7
CCOC(=O)c1[nH]c2ccccc2c1NC(=S)Nc1cccc(C)c1 | -2 | 72* | ? | -23
Cc1ccccc1/C=N/Nc1ccnc2cc(Cl)ccc12 | -31 | 2 | -18 | -21
C[n+]1c2n(c3ccccc31)N=C(c1ccc(Cl)cc1)CS2 | -10 | 64* | ? | -19
COCC1CCN(C(=O)c2ccc3oc(Cc4ccc(Cl)cc4)nc3c2)C1 (stereo not drawn) | -1 | -2 | 6 | -2
CCOC(=O)c1[nH]c2ccccc2c1NC(C)=O | 2 | 33 | -13 | -4
CCN(CC)C(=O)Cn1cc(C(=O)C(=O)NCCCN2CCCCC2)c2ccccc21 | -4 | -1 | 3 | 10
COc1ccc(S(=O)(=O)Nc2c(C(=O)O)[nH]c3ccccc23)cc1 | 7 | 15 | 5 | 4
Cc1ccc(NS(=O)(=O)c2ccc(N/N=C/c3ccncc3)c([N+](=O)[O-])c2)c(C)c1 | 9 | 48* | -10 | 3
O=C(Nc1ccc(F)cc1)Nc1sccc1-c1nc2ccccc2s1 | -5 | 60* | -11 | 3
Cc1ccc(C)c(NC(=O)CCC(=O)N/N=C/c2ccc[nH]2)c1 | 5 | 3 | 28 | -20
O=C(Nc1ccc(OC(F)(F)F)cc1)c1cnc2n(c1=O)CCS2 | 8 | 67* | 18 | -1
CCCNC(=O)C(=O)Nc1ccc(N(C)C)cc1 | 0 | 68* | 10 | -19
Cc1cccc(NC(=S)N/N=C/c2ccc([N+](=O)[O-])s2)c1 | -17 | 71* | -95 | -18
c1ccc2c(Nc3nnc(-c4ccncc4)s3)cccc2c1 | -4 | 63* | -18 | -10
Cn1cccc1C(=O)NC(=O)COC(=O)CCNS(=O)(=O)c1ccc(Cl)cc1 | 4 | 1 | . | 4
CCn1c(NCc2ccc3c(c2)OCO3)nc2ccccc21 | 2 | 69* | 1 | 1
CCCn1c(=O)c(C(=O)NCCc2ccccc2)c(O)c2ccccc21 | 3 | 2 | 24 | 2
CC(=O)Nc1cc(NC(C)=O)cc(C(=O)OCC(=O)Nc2ccc(S(=O)(=O)NC3=NCCCCC3)cc2)c1 | -8 | -2 | -8 | 3
COc1ccc(CCNCc2cc3ccc(C)cc3[nH]c2=O)cc1OC | 7 | 2 | 8 | 6
N#CC1(NC(=O)COc2ccc3ccc(=O)oc3c2)CCCCC1 | 13 | 7 | -3 | 8
Cc1ccn2c(NCc3ccc4c(c3)OCO4)c(-c3ccc(O)cc3)nc2c1 | 5 | 66* | -8 | -2
SMILES | procasp3 activ | AHR activator | PolyA inh | procasp7 counter
Cn1cc(/C=N/NC(=O)c2ccccc2O)c2ccccc21 | 10 | 38 | -10 | 0
c1ccc(-c2cc3ccccc3[nH]2)cc1 | -3 | 50* | 9 | -12
COc1ccc(-c2csc(NC3=NCCCCC3)n2)cc1 | 3 | 58* | 12 | 14
Oc1nc(Nc2ccc(F)cc2)sc1/C=C1\C=Nc2ccccc21 | -20 | 122* | -2 | -11
C[n+]1ccc(/C=C/c2ccccc2O)c2ccccc21 | -2 | 63* | -9 | -9
Cc1cc(NCc2ccccn2)n2ncc(-c3ccc(Cl)cc3)c2n1 | 6 | 76* | -47 | 7
COc1cccc(/C=C2\CCC(C3CCCC3)C2=O)c1OC (stereo not drawn) | -1 | 1 | -15 | 2
COc1cccc(Nc2nnc(SCc3nc4ccccc4s3)s2)c1 | -10 | 67* | -8 | -8
O=C(N/N=C/c1cc2c(cc1Cl)OCO2)c1ccc2c(c1)OCCO2 | -14 | 18 | 6 | 8
CSc1ncc(CO)n1Cc1ccccc1 | 8 | -3 | -4 | 6
CCOc1ccc(N2CC(=O)N/C2=N\c2nc(C)cc(C)n2)cc1 | -2 | 50* | 0 | 4
CC(NC(=O)c1cccc(S(=O)(=O)N(C)c2ccccc2)c1)c1cccnc1 (stereo not drawn) | -2 | 3 | . | 13
N#Cc1ccc(COC(=O)c2ccccn2)cc1 | -3 | 1 | 26 | 9
O=C(Nc1ccc(Cl)cc1Cl)NC1CCCC1 | -3 | 53* | 14 | 2
CN(c1ccccc1)c1nc(N)c([N+](=O)[O-])c(Nc2cccc(F)c2)n1 | 4 | 7 | -8 | -4
Cc1ccc2c(c1)-c1cc(C)nn1C(c1ccc3c(c1)OCO3)N2 (stereo not drawn) | 2 | 94* | -11 | 15
O=c1cc(O)n(Cc2ccc(F)cc2)c(=O)[nH]1 | . | . | 26 | .
O=[N+]([O-])c1ccc(/C=N/Nc2ccc3ccccc3c2)o1 | -24 | 76* | -19 | -17
O=C(Cc1ccc([N+](=O)[O-])cc1)Nc1ccc2c(c1)OCO2 | 5 | 15 | 12 | 9
Cc1cc(C)n(-c2nc3ccccc3n3nnnc23)n1 | -2 | 12 | -5 | -4
COCCCn1c(=NC(=O)c2ccncc2)c(C#N)cc2c(=O)n3cccc(C)c3nc21 | -10 | 59* | -5 | -4
Cc1cc(C)n(Cc2ccc(C(=O)Nc3cccc(Br)c3)o2)n1 | 11 | 74* | 1 | -9
Cc1nn(C)c(C)c1S(=O)(=O)N(CC(=O)Nc1ccc2c(c1)OCO2)c1ccc(C(C)C)cc1 | 1 | 56* | . | -1
COc1ccc(/C=N/NC(=O)c2cccc([N+](=O)[O-])c2)c2ccccc12 | 3 | 13 | -5 | -3
Cc1cccc(OCC(=O)NC(C)C(=O)N/N=C/c2c(OCc3ccccc3)ccc3ccccc23)c1 (stereo not drawn) | 8 | 88* | 6 | -11
SMILES | procasp3 activ | AHR activator | PolyA inh | procasp7 counter
O=C(CSCC(=O)N1CCOCC1)Nc1nc(-c2ccc3c(c2)OCO3)cs1 | -4 | 50* | 0 | -8
c1cncc(-c2noc(-c3cccc4ccccc34)n2)c1 | -1 | 59* | -26 | -4
CSc1ccc(CN2CCC(CO)(CCOc3ccccc3)CC2)cc1 | -1 | 0 | -23 | -1
CN1CCc2c(sc(/N=C/c3cccs3)c2C(N)=O)C1 | -10 | 70* | -1 | -11
CCc1noc(C)c1C(=O)N1CCN(S(=O)(=O)c2ccccc2C(F)(F)F)CC1 | 8 | -2 | . | 3
CC1=Nn2c(nnc2-c2cc(-c3ccccc3)n[nH]2)SC1 | 5 | 79* | -1 | 10
Cn1c2ccccc2c2cc(C(=O)OCC(=O)N3CC(=O)Nc4ccccc43)sc21 | 4 | 31 | 4 | 21
